Results on 28 molecules are retold here after ChEMBL document CHEMBL1212830, “The structure-activity relationship of the 3-oxy site in the anticonvulsant (R)-N-benzyl 2-acetamido-3-methoxypropionamide” (J Med Chem, 2010).

The test system of data set [1] is Mus musculus. Put plainly: Anticonvulsant activity in ip dosed albino Carworth Farms number 1 mouse assessed as protection against maximal electroshock-induced seizure. In kind it is functional. The following applies: albino Carworth Farms number 1, ip. The method, boiled down: (§1)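 Maximal electroshock (MES) seizure test within the NINDS Anticonvulsant Screening Program. Protection is scored as block of induced hind limb extension. Mice are dosed ip and rats po.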
On the technique in general: The maximal electroshock test induces tonic seizures with an electrical stimulus.

The test system of data set [2] is Mus musculus. Description: Anticonvulsant activity in ip dosed 6 Hz psychomotor seizure model of albino Carworth Farms number 1 mouse assessed as protection against seizure. It counts as functional. The following applies: albino Carworth Farms number 1, ip. In outline:
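Psychomotor 6 Hz seizure test at 32 mA in mice, compound given intraperitoneally, run within the NINDS Anticonvulsant Screening Program. Median effective dose (ED50) in mg/kg from quantitative screening.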

The test system of data set [3] is Rattus norvegicus. Put plainly: Anticonvulsant activity in po dosed albino Sprague-Dawley rat assessed as protection against maximal electroshock-induced seizure. In kind it is functional. The following applies: albino Spague-Dawley. In outline:
as §1

A short description of data set [4]: Neurotoxicity in po dosed albino Sprague-Dawley rat by rotarod test. Conditions: in vivo. In kind it is toxicity, organism-based, albino Spague-Dawley. The method, boiled down: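 Rotorod test for behavioural neurotoxicity (mice ip, rats po). Median dose causing neurological impairment in 50% of animals (TD50, mg/kg) is determined only for compounds active in the MES test. The highest rat dose tested was 500 mg/kg.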
(In general: Falling from the rotarod earlier than controls is read as motor impairment.)

Data set [5] relates to Rattus norvegicus. Put plainly: Protective index, ratio of neurotoxicity TD50 to anticonvulsant ED50 for po dosed albino Spague-Dawley rat. In kind it is functional. In outline: (§2)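 Protective index is calculated as rotorod TD50 divided by MES ED50, both in mg/kg and from the same species and route (mice ip, rats po).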
The test system of data set [6] is Rattus norvegicus. Put plainly: Anticonvulsant activity in ip dosed albino Sprague-Dawley rat assessed as protection against maximal electroshock-induced seizure. In kind it is functional. The following applies: albino Spague-Dawley. The method, boiled down:
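Run under the NINDS Anticonvulsant Screening Program. Rats received compound intraperitoneally as a stated exception to the usual oral rat route. Protection meant blocking hind-limb extension in the maximal electroshock test. ED50 was derived from quantitative dose-response screening of compounds with significant activity.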

Data set [7] can be described thus: Neurotoxicity in ip dosed albino Sprague-Dawley rat by rotarod test. It counts as toxicity, organism-based, albino Spague-Dawley. The following applies: in vivo.
Data set [8] is described as follows: Neurotoxicity in ip dosed albino Carworth Farms number 1 mouse by rotarod test. In kind it is toxicity, organism-based. The following applies: in vivo.
Data set [9] has as its system Mus musculus. Put plainly: Protective index, ratio of neurotoxicity TD50 to anticonvulsant ED50 for ip dosed albino Carworth Farms number 1 mouse. It counts as functional. In outline: as §2
The test system of data set [10] is Rattus norvegicus. Put plainly: Neurotoxicity in albino Sprague-Dawley rat assessed as induction of ataxia at up to 3000 mg/kg, po by rotarod test. It counts as toxicity, organism-based, albino Spague-Dawley. Set-up: dose 3000 mg/kg, route oral. The following applies: in vivo. In outline: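 Rats were dosed orally. Median neurotoxic dose (TD50) was taken from behavioural neurological impairment, judged with the rotarod test. It was determined only for compounds with significant activity in the maximal electroshock test. Testing was done under the NINDS Anticonvulsant Screening Program procedures.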

`C#CCOC[C@@H](NC(C)=O)C(=O)NCc1ccccc1`: the 50% effective dose (ED50) with Mus musculus [1] was found to be 16 mg/kg; in the data set on Mus musculus [2], 29 mg/kg; with Rattus norvegicus [3], 7.9 mg/kg. In data set [4], this molecule had a TD50 of more than 500 mg/kg. Besides, the “Ratio TD50/ED50” value with Rattus norvegicus [5] is on record as more than 63.

Take `CC(=O)N[C@H](COCCN=[N+]=[N-])C(=O)NCc1ccccc1`: the 50% effective dose (ED50) in the data set on Mus musculus [1] was 100 mg/kg; in the data set with Mus musculus [2], 44 mg/kg; in the data set with Rattus norvegicus [3], more than 40 mg/kg; in the data set with Rattus norvegicus [6], 5.7 mg/kg. Further, the “Ratio TD50/ED50” value in the data set with Rattus norvegicus [5] is more than 13. The molecule further displayed a TD50 in data set [7] of 78 mg/kg.

With `CC(=O)N[C@H](COCCN=C=S)C(=O)NCc1ccccc1`, the ED50 with Mus musculus [1] was more than 300 mg/kg; in the data set on Rattus norvegicus [3], less than 30 mg/kg. Besides, the TD50 is 100 mg/kg in [8] and more than 30 mg/kg in data set [4].

In the case of `[2H]C([2H])([2H])OC[C@@H](NC(C)=O)C(=O)NCc1ccccc1`, the ED50 with Rattus norvegicus [3] was found to be 5.2 mg/kg. The molecule further returned a TD50 in [4] of 200 mg/kg.

As for `CC(=O)N[C@H](COC1CCCCC1)C(=O)NCc1ccccc1`, the median effective dose (ED50) with Mus musculus [1] was found to be 100 mg/kg; in the data set with Rattus norvegicus [3] it was 30 mg/kg. In addition, the TD50 is 300 mg/kg in [8] and more than 30 mg/kg in [4].

With `CC#CCOC[C@@H](NC(C)=O)C(=O)NCc1ccccc1`, the 50% effective dose (ED50) with Mus musculus [1] turned out to be 30 mg/kg; in the data set on Rattus norvegicus [3], 6.4 mg/kg. For the same molecule, the TD50 in data set [8] is 30 mg/kg; in data set [4], more than 500 mg/kg.

For the molecule `CC(=O)N[C@H](COCC1CCCCC1)C(=O)NCc1ccccc1`, the ED50 with Mus musculus [1] was determined as 100 mg/kg. Also, the TD50 in [8] came to 300 mg/kg.

In the case of `CC(=O)N[C@H](COCc1ccccc1)C(=O)NCc1ccccc1`, the ED50 with Mus musculus [1] is 64 mg/kg; in the data set on Rattus norvegicus [3] it was more than 30 mg/kg. Besides, the TD50 is 200 mg/kg in [8] and more than 30 mg/kg in data set [4]. Moreover, the “Ratio TD50/ED50” value in the data set with Mus musculus [9] came out at 3.2.

As for `C=CCCOC[C@@H](NC(C)=O)C(=O)NCc1ccccc1`, the ED50 with Mus musculus [1] is 30 mg/kg; in the data set with Rattus norvegicus [3], 17 mg/kg. Also, the figures for the TD50 in [8] and in data set [4] were 100 mg/kg and more than 500 mg/kg, respectively. Besides, the “Ratio TD50/ED50” value with Rattus norvegicus [5] was more than 29.

With `CC(=O)N[C@H](COCCC1CC1)C(=O)NCc1ccccc1`, the ED50 with Mus musculus [1] is 46 mg/kg; with Rattus norvegicus [3], more than 30 mg/kg. Moreover, the TD50 in [8] is 85 mg/kg; in data set [4], more than 30 mg/kg. The “Ratio TD50/ED50” value in the data set with Mus musculus [9] is listed as 1.9.

For the molecule `C#CCCOC[C@@H](NC(C)=O)C(=O)NCc1ccccc1`, the values for the 50% effective dose (ED50) in the data set with Mus musculus [1] and in the data set with Rattus norvegicus [3] were 30 mg/kg and 11 mg/kg, respectively. Further, the TD50 in data set [8] stood at 30 mg/kg; in data set [4], 250 mg/kg. Further, the “Ratio TD50/ED50” value with Rattus norvegicus [5] was more than 23.

Regarding `CC(=O)N[C@H](COCCc1ccccc1)C(=O)NCc1ccccc1`, the figures for the ED50 in the data set with Mus musculus [1] and in the data set on Rattus norvegicus [3] were 100 mg/kg and more than 30 mg/kg, respectively. The TD50 in data set [8] is 100 mg/kg; in data set [4], more than 30 mg/kg.

Take `CC(=O)N[C@H](COCCC1(C)N=N1)C(=O)NCc1ccccc1`: the 50% effective dose (ED50) with Mus musculus [1] turned out to be 30 mg/kg; with Rattus norvegicus [3], 44 mg/kg. The figures for the TD50 in data set [8] and in data set [4] were 100 mg/kg and more than 500 mg/kg, respectively. The “Ratio TD50/ED50” value in the data set on Rattus norvegicus [5] is listed as more than 11.

For `CC(=O)N[C@H](COCCC=O)C(=O)NCc1ccccc1`, the ED50 in the data set on Mus musculus [1] was more than 300 mg/kg; in the data set on Rattus norvegicus [3], more than 100 mg/kg. The TD50 in [8] was more than 300 mg/kg.

In the case of `CC(=O)NCCOC[C@@H](NC(C)=O)C(=O)NCc1ccccc1`, the 50% effective dose (ED50) with Mus musculus [1] is more than 300 mg/kg; in the data set on Rattus norvegicus [3] it was more than 30 mg/kg. Besides, the TD50 is more than 300 mg/kg in data set [8] and more than 30 mg/kg in data set [4].

Take `COCc1cn(CCOC[C@@H](NC(C)=O)C(=O)NCc2ccccc2)nn1`: the median effective dose (ED50) was more than 300 mg/kg in the data set on Mus musculus [1] and more than 100 mg/kg in the data set with Mus musculus [2]. Further, the TD50 in data set [8] was more than 300 mg/kg.

As for `COCCOC[C@@H](NC(C)=O)C(=O)NCc1ccccc1`, in the data set with Mus musculus [1], the ED50 turned out to be 30 mg/kg. Besides, the TD50 in data set [8] came out at 300 mg/kg.

As for `CC(=O)N[C@H](COC(C)C)C(=O)NCc1ccccc1`, the median effective dose (ED50) in the data set on Mus musculus [1] amounted to 23 mg/kg; in the data set on Mus musculus [2] it was 23 mg/kg; in the data set on Rattus norvegicus [3] it was 8.6 mg/kg. For the same molecule, the “Ratio TD50/ED50” value is recorded as 3.3 with Mus musculus [9] and more than 58 with Rattus norvegicus [5]. The molecule further showed a TD50 in [4] of more than 500 mg/kg.

Consider `CCOC[C@@H](NC(C)=O)C(=O)NCc1ccccc1`, for which the results for the ED50 with Mus musculus [1] and in the data set on Rattus norvegicus [3] were 7.9 mg/kg and 5.6 mg/kg, respectively. Also, the “Ratio TD50/ED50” value is 5.6 with Mus musculus [9] and more than 89 with Rattus norvegicus [5]. Besides, in data set [4], the TD50 is more than 500 mg/kg.

As for `COCCOCCOC[C@@H](NC(C)=O)C(=O)NCc1ccccc1`, the ED50 in the data set on Mus musculus [1] was more than 300 mg/kg; in the data set with Mus musculus [2] it was more than 100 mg/kg; with Rattus norvegicus [3], more than 30 mg/kg. Further, the TD50 in data set [8] was more than 300 mg/kg; in data set [4] it was more than 50 mg/kg.

Regarding `CC(=O)N[C@H](COC(C)(C)C)C(=O)NCc1ccccc1`, the median effective dose (ED50) in the data set on Mus musculus [1] turned out to be 30 mg/kg. This molecule displayed a TD50 in [8] of 300 mg/kg.

Take `CC(=O)N[C@H](COc1ccccc1)C(=O)NCc1ccccc1`: the 50% effective dose (ED50) in the data set on Mus musculus [1] was 100 mg/kg. In addition, the TD50 in data set [8] was more than 600 mg/kg.

On to `CC(=O)N[C@H](COCCC1CO1)C(=O)NCc1ccccc1` (mixture of isomers), for which, in the data set with Mus musculus [1], the 50% effective dose (ED50) was more than 300 mg/kg. In addition, the TD50 in data set [8] is more than 300 mg/kg.

`C=CCOCC(NC(C)=O)C(=O)NCc1ccccc1` (racemic): the ED50 with Mus musculus [1] came to 30 mg/kg. Also, the TD50 in data set [8] turned out to be 30 mg/kg.

Consider `COC[C@@H](NC(C)=O)C(=O)NCc1ccccc1` [LACOSAMIDE], for which, in [4], the TD50 is more than 500 mg/kg.

With `CCC1(c2ccccc2)C(=O)NC(=O)NC1=O` [PHENOBARBITAL], the figures for the ED50 in the data set with Mus musculus [1] and in the data set with Rattus norvegicus [3] were 22 mg/kg and 9.1 mg/kg, respectively.

As for `O=C1NC(=O)C(c2ccccc2)(c2ccccc2)N1` [PHENYTOIN], the ED50 in the data set with Rattus norvegicus [3] is 30 mg/kg. Moreover, the Activity result in the data set with Rattus norvegicus [10] is given as “Non-toxic”.

On to `CCCC(CCC)C(=O)O` [VALPROIC ACID], for which the median effective dose (ED50) in the data set on Mus musculus [1] is 270 mg/kg.

One may read the ED50 as the dose that gives a 50% effect, or the effect in half of the subjects. For orientation: TD50 means the dose at which the toxic effect under study appears in half of the subjects. A low value points to greater toxicity.
